The AUC(0-t) is exposure summed from dosing to a finite time, without extrapolation to infinity. Read a high AUC(0-t) as high exposure. One may read the Cmax as the highest concentration seen after dosing. By half-life is commonly meant how long it takes for the measured level to halve.

Data set [1] can be described thus: AUC (0 to 8 hrs) in Crl:CD (SD) rat at 100 mg/kg, po after 0.5 to 8 hrs. It counts as ADME, organism-based. On the set-up: time < 8 hr, dose 100 mg/kg, route oral. Conditions: plasma. The method in brief:
(§1)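 Male Crl:CD (SD) rats were given a single oral bolus of the prodrug by gavage at 100, 300 or 1000 mg kg^-1. Blood was drawn from the tail at 0, 0.5, 2, 4 and 8 h, and plasma was separated by centrifugation (6000 rpm, 10 min, 4 °C) and held at -25 °C for no more than 19 days. Released tricin was quantified. Two Cmax values were reported, with AUC over 0-8 h; means ± SEMs, n = 3.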

Data set [2] relates to Mus musculus. Nature of the data set: Toxicity in Crlj:CD1 (ICR) mouse assessed as abnormal appearance at 300 mg/kg/day, po for 14 days. The format is organism-based. On the set-up: route oral. Particulars: in vivo, 336 h.
Data set [3] in a line: Cmax in Crl:CD (SD) rat at 1000 mg/kg, po after 0.5 to 8 hrs by RP-HPLC. It counts as ADME, organism-based. On the set-up: dose 1000 mg/kg, route oral. Conditions: in vivo. The method in brief: as §1
Data set [4] can be described thus: Cmax in Crl:CD (SD) rat at 100 mg/kg, po after 0.5 to 8 hrs by RP-HPLC. On the set-up: dose 100 mg/kg, route oral. The format is ADME, organism-based. Conditions: in vivo. The method in brief: as §1
Data set [5] is described as follows: AUC (0 to 8 hrs) in Crl:CD (SD) rat at 1000 mg/kg, po after 0.5 to 8 hrs. It counts as ADME, organism-based. On the set-up: time < 8 hr, dose 1000 mg/kg, route oral. Conditions: plasma. The method in brief: as §1
For data set [6], the system named is Mus musculus. Nature of the data set: Toxicity in Crlj:CD1 (ICR) mouse assessed as abnormal body weight at 300 mg/kg/day, po for 14 days. The format is organism-based. On the set-up: route oral. Conditions: in vivo, 336 h.
The nature of data set [7]: Stability of the compound in MDCK cell lysate assessed as half life. It counts as ADME, cell-based, Canis lupus familiaris. Conditions: dog. The method in brief:
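Whole-cell lysate was prepared from 1.33 × 10⁶ MDCK cells with lysis buffer, and prodrugs were incubated with it. Half-life was taken as the time to 50% release of parent drug through carbamate hydrolysis by endogenous enzymes; means ± SEMs, n = 3.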

In data set [8] the test system is Mus musculus. Nature of the data set: Toxicity in Crlj:CD1 (ICR) mouse assessed as abnormal food consumption at 300 mg/kg/day, po for 14 days. It counts as organism-based. On the set-up: route oral. Conditions: in vivo, 336 h.
Data set [9] can be described thus: Cmax in Crl:CD (SD) rat at 300 mg/kg, po after 0.5 to 8 hrs by RP-HPLC. It counts as ADME, organism-based. On the set-up: dose 300 mg/kg, route oral. Particulars: in vivo. The method in brief: as §1
In data set [10] the test system is Mus musculus. Nature of the data set: Toxicity in Crlj:CD1 (ICR) mouse assessed as abnormal autopsy test at 300 mg/kg/day, po for 14 days. Particulars: in vivo, 336 h. It counts as organism-based. On the set-up: route oral.
The test system of data set [11] is Mus musculus. Briefly: Toxicity in Crlj:CD1 (ICR) mouse assessed as abnormal hematology at 300 mg/kg/day, po for 14 days. On the set-up: route oral. Conditions: in vivo, 336 h. The format is organism-based.
Data set [12] in a line: AUC (0 to 8 hrs) in Crl:CD (SD) rat at 300 mg/kg, po after 0.5 to 8 hrs. It counts as ADME, organism-based. Conditions: plasma. On the set-up: time < 8 hr, dose 300 mg/kg, route oral. The method in brief:
as §1

Data set [13] deals with Mus musculus. Briefly: Toxicity in Crlj:CD1 (ICR) mouse assessed as abnormal blood chemistry at 300 mg/kg/day, po for 14 days. The format is organism-based. On the set-up: route oral. Conditions: in vivo, 336 h.
The subject of data set [14] is Plasma. Nature of the data set: Plasma concentration in Crl:CD (SD) rat at 300 mg/kg, po after 0.5 to 4 hrs. The format is ADME, organism-based. On the set-up: dose 300 mg/kg, route oral. Conditions: in vivo. The method in brief: (§2)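 Tricin was suspended in 1% aqueous methylcellulose (10 mL kg^-1), sonicated and given as a single gavage dose of 100, 300 or 1000 mg kg^-1 to male and female Crl:CD (SD) rats. Tail blood was taken at 0, 0.5, 2 and 4 h, and plasma tricin was quantified by RP-HPLC; means ± SEMs, n = 3.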

Data set [15] deals with Plasma. Briefly: Plasma concentration in Crl:CD (SD) rat at 100 mg/kg, po after 0.5 to 4 hrs. It counts as ADME, organism-based. On the set-up: dose 100 mg/kg, route oral. Particulars: in vivo. The method in brief: as §2
The test system of data set [16] is Plasma. Nature of the data set: Plasma concentration in Crl:CD (SD) rat at 1000 mg/kg, po after 0.5 to 4 hrs. Conditions: in vivo. On the set-up: dose 1000 mg/kg, route oral. It counts as ADME, organism-based. The method in brief:
as §2

For `COc1cc(-c2cc(=O)c3c(O)cc(O)cc3o2)cc(OC)c1OC(=O)N[C@@H](C)C(=O)N[C@@H](CCC(=O)O)C(=O)O`, the AUC(0-t) at 8 h in [1] amounted to 10300 ng·h/mL; in data set [5], 21500 ng·h/mL; in data set [12], 15100 ng·h/mL. The Activity entry with Mus musculus [2], in the data set with Mus musculus [6], in the data set with Mus musculus [8], with Mus musculus [10], in the data set on Mus musculus [11] and in the data set with Mus musculus [13] was “Non-toxic” throughout. Besides, the Cmax stood at 2880 ng/mL in data set [3], 692 ng/mL in [4] and 2870 ng/mL in [9]. In addition, the half-life in data set [7] was 2.75 h.
As for `COc1cc(-c2cc(=O)c3c(O)cc(O)cc3o2)cc(OC)c1O` [TRICIN], the Cp in the data set on Plasma [14], with Plasma [15] and with Plasma [16] was below 60 ng/mL in each case.

The values above are taken from ChEMBL document CHEMBL1687917, “Increased bioavailability of tricin-amino acid derivatives via a prodrug approach” (J Med Chem, 2011).
